PubChem BioAssay AID463169 (The Scripps Research Institute Molecular Screening Center, 2010)

Target: Wee1-like protein kinase (Homo sapiens) (UniProt P30291)
Test: Wee1 degradation inhibitors in HeLa reporter cells – cell-based, Wee1-luciferase fusion, luminescence, powder samples, late-stage follow-up (AID 463169)
Settings: luminescence stabilization, at 0.1 µM, hits give high values
Method in brief: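 test system = HeLa cells expressing Wee1-luciferase fusion | schedule = transfection 48 h before assay, compound exposure 20 h at 37 °C | signal = luciferase luminescence | measure = average fold change in luminescence relative to DMSO-treated cells | repeats = four replicates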

Sequence of Wee1-like protein kinase (Homo sapiens) (P30291 whole entry K328M, the tested form may be a part): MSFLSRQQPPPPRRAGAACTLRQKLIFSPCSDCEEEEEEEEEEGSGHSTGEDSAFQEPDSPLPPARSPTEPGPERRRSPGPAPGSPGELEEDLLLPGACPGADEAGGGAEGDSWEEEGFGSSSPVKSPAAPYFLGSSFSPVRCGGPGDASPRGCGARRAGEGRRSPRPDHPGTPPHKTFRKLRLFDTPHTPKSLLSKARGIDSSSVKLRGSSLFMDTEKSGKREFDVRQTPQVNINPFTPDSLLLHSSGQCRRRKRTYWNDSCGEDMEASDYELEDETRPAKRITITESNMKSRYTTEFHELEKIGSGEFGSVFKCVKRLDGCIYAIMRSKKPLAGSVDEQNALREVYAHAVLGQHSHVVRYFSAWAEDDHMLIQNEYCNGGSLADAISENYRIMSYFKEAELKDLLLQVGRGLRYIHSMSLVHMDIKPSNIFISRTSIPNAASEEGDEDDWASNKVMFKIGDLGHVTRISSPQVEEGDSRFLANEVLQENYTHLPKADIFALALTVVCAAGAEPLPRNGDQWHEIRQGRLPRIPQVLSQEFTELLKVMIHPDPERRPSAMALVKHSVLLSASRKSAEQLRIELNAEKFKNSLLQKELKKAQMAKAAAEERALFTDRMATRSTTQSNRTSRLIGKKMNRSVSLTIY

Row | fold change | Compound
1 | 12.9 | c1ccc2[nH]c(CNc3nc(N4CCOCC4)nc4c3ncn4-c3ccsc3)nc2c1
2 | 23.3 | O=[N+]([O-])c1cccc2[nH]c(CNc3nc(N4CCOCC4)nc4c3ncn4-c3ccsc3)nc12
